Data on 12 compounds can be found in ChEMBL document CHEMBL4334524, “Discovery of Highly Polar β-Homophenylalanine Derivatives as Nonsystemic Intestine-Targeted Dipeptidyl Peptidase IV Inhibitors” (J Med Chem, 2019).

Active and inactive are the calls of the source. No cut-off for these calls is given here.

The target in one series is Dipeptidyl peptidase 4 (Mus musculus, UniProt P28843). The series is described as follows: Inhibition of DPP4 in C57BL/6 mouse serum pre-incubated for 5 mins followed by Gly-Pro-7-AMC substrate addition by fluorescence based assay. Type of series: cell-free.
A short description of series [1]: Solubility in pH 6.8 buffer by nephelometry. Format: physicochemical.
The nature of series [2]: Solubility in pH 7.4 buffer by nephelometry. Format: physicochemical.
Series [3] in a line: Solubility in pH 7.0 buffer by nephelometry. Type of series: physicochemical.
Series [4] can be described thus: Apparent permeability from apical to basolateral side in human Caco2 cells at 20 uM incubated for […] by LC-MS/MS analysis. As to conditions: Caco-2. Format: ADME, cell-based.
Series [5] is described as follows: Apparent permeability from basolateral to apical side in human Caco2 cells at 20 uM incubated for […] by LC-MS/MS analysis. Format: ADME, cell-based. As to conditions: Caco-2. (Passage across Caco-2 layers is used to estimate intestinal permeability.)
Series [6] can be described thus: Efflux ratio in human Caco2 cells at 20 uM incubated for […] by LC-MS/MS analysis. Format: ADME, cell-based. As to conditions: Caco-2.
Series [7] in a line: Stability in human intestinal S9 fractions assessed as phase I and phase II enzymes-mediated generation of systemic metabolites at 0.1 uM incubated at 37 degC for 10 mins by LC-MS/MS analysis. Format: ADME, subcellular, Intestine, S9 fraction. As to conditions: s9, 10 min.
Series [8] in a line: Stability in mouse intestinal S9 fractions assessed as phase I and phase II enzymes-mediated generation of systemic metabolites at 0.1 uM incubated at 37 degC for 10 mins by LC-MS/MS analysis. Type of series: ADME, subcellular, Intestine, S9 fraction. As to conditions: s9, 10 min.
Series [9] has as its system Mus musculus. The series is described as follows: Inhibition of jejunum DPP4 in BALB/c mouse at 30 mg/kg, po after 8 hrs using Gly-Pro-7-AMC substrate by fluorescence based assay. Format: functional, organism-based. The essentials: (§1)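 Mice were dosed orally at 30 mg/kg and intestinal DPPIV activity was measured 8 h later in three intestinal segments. Activity is expressed relative to a vehicle control group, with n = 6 per group. Data are mean ± SEM, compared with control by Student's t-test.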

In series [10] the test system is Mus musculus. The series is described as follows: Inhibition of ileum DPP4 in BALB/c mouse at 30 mg/kg, po after 8 hrs using Gly-Pro-7-AMC substrate by fluorescence based assay. Type of series: functional, organism-based. The essentials: as §1
The subject of series [11] is Mus musculus. The series can be described thus: Inhibition of colon DPP4 in BALB/c mouse at 30 mg/kg, po after 8 hrs using Gly-Pro-7-AMC substrate by fluorescence based assay. Type of series: functional, organism-based. The essentials:
as §1

Series [12] is described as follows: Selectivity index, ratio of IC50 for recombinant human DPP8 to IC50 for inhibition of DPP4 in C57BL/6 mouse serum.
Series [13] can be described thus: Selectivity index, ratio of IC50 for recombinant human DPP9 to IC50 for inhibition of DPP4 in C57BL/6 mouse serum.
A further series concerns HepG2. The series is described as follows: Cytotoxicity in human HepG2 cells assessed as reduction in cell viability up to 200 uM incubated for 24 hrs by MTT assay. Format: cell-based. As to conditions: hepg2, 24 h. (In general: Tetrazolium assays rely on reduction of a dye to a coloured formazan, in cell work by metabolically active cells.)
The subject of the next series is HEK293. The series is described as follows: Cytotoxicity in HEK293 cells assessed as reduction in cell viability up to 200 uM incubated for 24 hrs by MTT assay. Type of series: cell-based. As to conditions: human, hek293, 24 h.
Another series concerns Hepatocyte. The series can be described thus: Cytotoxicity in mouse primary hepatocytes assessed as reduction in cell viability up to 200 uM incubated for 24 hrs by MTT assay. Type of series: cell-based.
A short description of series [14]: Toxicity in ICR mouse assessed as mouse survival at 1000 mg/kg, po administered as single dose after 4 days. As to conditions: in vivo, 96 h.
A short description of series [15]: Toxicity in ICR mouse assessed as effect on body weight at 1000 mg/kg, po administered as single dose after 4 days. As to conditions: in vivo, 96 h.
Series [16] is described as follows: Toxicity in ICR mouse assessed as effect on clinical parameters at 1000 mg/kg, po administered as single dose after 4 days. As to conditions: in vivo, 96 h.
Series [17] is described as follows: Toxicity in ICR mouse assessed as effect on behavioral parameters at 1000 mg/kg, po administered as single dose after 4 days. As to conditions: in vivo, 96 h.

Sequence of Dipeptidyl peptidase 4 (P28843 whole entry): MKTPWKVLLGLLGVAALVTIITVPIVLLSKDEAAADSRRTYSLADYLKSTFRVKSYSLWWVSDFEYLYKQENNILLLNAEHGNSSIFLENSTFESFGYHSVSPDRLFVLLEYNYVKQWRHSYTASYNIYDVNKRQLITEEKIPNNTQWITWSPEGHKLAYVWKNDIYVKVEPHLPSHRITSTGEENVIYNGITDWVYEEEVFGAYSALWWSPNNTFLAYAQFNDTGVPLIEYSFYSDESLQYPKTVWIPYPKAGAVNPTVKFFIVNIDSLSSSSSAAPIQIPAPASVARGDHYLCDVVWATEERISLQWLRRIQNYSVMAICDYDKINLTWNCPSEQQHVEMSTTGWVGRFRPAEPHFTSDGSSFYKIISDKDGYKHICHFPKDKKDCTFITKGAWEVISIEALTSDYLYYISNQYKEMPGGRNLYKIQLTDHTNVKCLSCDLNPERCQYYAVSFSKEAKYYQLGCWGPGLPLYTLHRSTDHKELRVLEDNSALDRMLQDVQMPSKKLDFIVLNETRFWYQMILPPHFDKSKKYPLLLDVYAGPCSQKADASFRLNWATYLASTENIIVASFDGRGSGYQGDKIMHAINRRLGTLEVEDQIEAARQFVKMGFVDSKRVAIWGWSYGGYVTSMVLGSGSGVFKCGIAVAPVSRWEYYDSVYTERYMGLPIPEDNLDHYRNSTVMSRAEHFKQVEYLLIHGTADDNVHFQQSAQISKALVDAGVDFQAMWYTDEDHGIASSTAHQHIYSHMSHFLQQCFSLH

What is called IC50 is the concentration that inhibits the measured activity by half. Lower therefore signals greater potency in that assay. In general, solubility (kinetic) refers to the concentration staying in solution when a stock, usually in DMSO, is diluted into the medium. For orientation: Papp A→B means how fast a substance crosses the layer from the apical side. For orientation: Papp B→A means the apparent permeability from the basolateral to the apical side of a cell layer. One may read the efflux ratio as the permeability from basolateral to apical divided by that in the opposite direction, in the common usage. In turn, `C[N+](C)(C)CCNC(=O)COc1ccc2nc(C3(NC(=O)C[C@H](N)Cc4cc(F)c(F)cc4F)CCS(=O)(=O)CC3)sc2c1.O=C(O)C(F)(F)F.O=C([O-])C(F)(F)F` yielded an IC50 against Dipeptidyl peptidase 4 of 1.4 nM. The solubility (kinetic) in [1], in [2] and in [3] was greater than 50 µM in each case. Also, the Papp A→B at […], 20 µM in series [4] came to 0.2 nm/s. In addition, the Papp B→A at […], 20 µM in series [5] came out at 0.04 nm/s. In series [6], the efflux ratio at […], 20 µM stood at 0.2. Moreover, the Stability entry in series [7] and in series [8] was “Stable” throughout. For the same compound, the inhibition result with Mus musculus [9], with Mus musculus [10] and in the series on Mus musculus [11] was “Active” throughout.

`N[C@@H](CC(=O)NC1(c2nc3ccc(OCCCCCC(=O)NC[C@H](O)[C@@H](O)[C@@H](O)[C@H](O)CO)cc3s2)CCS(=O)(=O)CC1)Cc1cc(F)c(F)cc1F.O=C(O)C(F)(F)F` returned an IC50 at Dipeptidyl peptidase 4 of 3.5 nM. Also, the kinetic solubility in [1] was greater than 50 µM; in series [2], 20 to 50 µM; in series [3], 20 to 50 µM. For the same compound, the Papp A→B at […], 20 µM in series [4] is 0.2 nm/s. Moreover, the Papp B→A at […], 20 µM in series [5] is 2.7 nm/s. Moreover, in series [6], the efflux ratio at […], 20 µM worked out at 13.

In turn, `N[C@@H](CC(=O)NC1(c2nc3ccc(OCCCCCCCCCCCC(=O)NC[C@H](O)[C@@H](O)[C@@H](O)[C@H](O)CO)cc3s2)CCS(=O)(=O)CC1)Cc1cc(F)c(F)cc1F` registered an IC50 against Dipeptidyl peptidase 4 of 168 nM. That is a sub-micromolar value.

As to `N[C@@H](CC(=O)NC1(c2nc3ccc(OCC(=O)NCCS(=O)(=O)O)cc3s2)CCS(=O)(=O)CC1)Cc1cc(F)c(F)cc1F.O=C(O)C(F)(F)F`, on Dipeptidyl peptidase 4, half-maximal inhibition (IC50) required 1.1 nM. For the same compound, the kinetic solubility in [1], in series [2] and in series [3] was greater than 50 µM throughout. In addition, in series [4], the Papp A→B at […], 20 µM was 0.4 nm/s. The Papp B→A at […], 20 µM in series [5] was 0.1 nm/s. Also, in series [6], the efflux ratio at […], 20 µM was determined as 0.3. Also, the Stability result in series [7] and in series [8] was “Stable” each time. For the same compound, the inhibition entry with Mus musculus [9], with Mus musculus [10] and with Mus musculus [11] was “Active” throughout. Besides, the Ratio IC50 in series [12] and in series [13] was greater than 2000 each time. Besides, the Activity result (with HepG2; in the series with HEK293; in the series on Hepatocyte; in series [14]; in series [15]; in series [16]) was “Non-Toxic” each time. Also, in series [17], the Activity entry was “Non-Toxic”.

As to `N[C@@H](CC(=O)NC1(c2nc3ccc(OCC(=O)NC[C@H](O)[C@@H](O)[C@@H](O)[C@H](O)CO)cc3s2)CCS(=O)(=O)CC1)Cc1cc(F)c(F)cc1F.O=C(O)C(F)(F)F`, inhibition on Dipeptidyl peptidase 4 was half-maximal at 2.2 nM (IC50). For the same compound, the kinetic solubility in series [1], in [2] and in series [3] was greater than 50 µM throughout. Moreover, in [4], the Papp A→B at […], 20 µM was found to be 0.2 nm/s. For the same compound, the Papp B→A at […], 20 µM in series [5] was determined as 0.01 nm/s. Further, the efflux ratio at […], 20 µM in series [6] came out at 0.05.

Consider `O=c1ccc2ccc(O)cc2o1` [UMBELLIFERONE], for which the Stability entry in series [7] and in series [8] was “Unstable” in each case.

With `N[C@@H](CC(=O)N1CCn2c(nnc2C(F)(F)F)C1)Cc1cc(F)c(F)cc1F` [SITAGLIPTIN], the Papp A→B at […], 20 µM in series [4] was 2.5 nm/s. Further, the Papp B→A at […], 20 µM in series [5] stood at 122 nm/s. For the same compound, the inhibition result with Mus musculus [9], in the series on Mus musculus [10] and in the series with Mus musculus [11] was “Active” each time.

`C[N+](C)(C)CCNC(=O)CCCCCCCCCCCOc1ccc2nc(C3(NC(=O)C[C@H](N)Cc4cc(F)c(F)cc4F)CCS(=O)(=O)CC3)sc2c1` showed an IC50 on Dipeptidyl peptidase 4 of 116 nM.

Turning to `C[N+](C)(C)CCNC(=O)CCCCCOc1ccc2nc(C3(NC(=O)C[C@H](N)Cc4cc(F)c(F)cc4F)CCS(=O)(=O)CC3)sc2c1.O=C(O)C(F)(F)F.O=C([O-])C(F)(F)F`, at Dipeptidyl peptidase 4, inhibition was half-maximal at 3 nM (IC50). For the same compound, the kinetic solubility in series [1], in [2] and in [3] was greater than 50 µM throughout. Also, in series [4], the Papp A→B at […], 20 µM is 0.2 nm/s. The Papp B→A at […], 20 µM in [5] amounted to 1.1 nm/s. Also, the efflux ratio at […], 20 µM in [6] stood at 6.

With `C[C@]12CC[C@H]3[C@@H](CCC4=CC(=O)CC[C@@]43C)[C@@H]1CC[C@@H]2O` [TESTOSTERONE], the Stability result in [7] and in series [8] was “Unstable” throughout.

Regarding `N[C@@H](CC(=O)NC1(c2nc3ccc(OCCCCCC(=O)NCCS(=O)(=O)O)cc3s2)CCS(=O)(=O)CC1)Cc1cc(F)c(F)cc1F.O=C(O)C(F)(F)F`, at Dipeptidyl peptidase 4, 2 nM corresponded to half-maximal inhibition (IC50). The solubility (kinetic) in series [1] is 20 to 50 µM; in series [2], greater than 50 µM; in series [3], greater than 50 µM. In series [4], the Papp A→B at […], 20 µM was 0.02 nm/s. For the same compound, the Papp B→A at […], 20 µM in series [5] amounted to 5.9 nm/s. In series [6], the efflux ratio at […], 20 µM turned out to be 295.

Consider `N[C@@H](CC(=O)NC1(c2nc3ccc(OCCCCCCCCCCCC(=O)NCCS(=O)(=O)O)cc3s2)CCS(=O)(=O)CC1)Cc1cc(F)c(F)cc1F`, for which half-maximal inhibition at Dipeptidyl peptidase 4 (IC50) was put at 81.8 nM.
